ChEMBL document CHEMBL5653631, “A Potent and Selective ULK1 Inhibitor Suppresses Autophagy and Sensitizes Cancer Cells to Nutrient Stress” (iScience, 2018)
Blank lines part the entries; values can stand above or below the molecule they belong to.

Experiments:
[1] = target: SRSF protein kinase 1 (Homo sapiens) (UniProt Q96SB4); assay: Inhibition of human recombinant SRPK1 at 500 nM related to control ULK1
[2] = target: T1, Inhibitor of nuclear factor kappa-B kinase subunit beta (Homo sapiens) (UniProt O14920); assay: Inhibition of human recombinant IKKb at 500 nM related to control ULK1
T1 sequence (whole entry): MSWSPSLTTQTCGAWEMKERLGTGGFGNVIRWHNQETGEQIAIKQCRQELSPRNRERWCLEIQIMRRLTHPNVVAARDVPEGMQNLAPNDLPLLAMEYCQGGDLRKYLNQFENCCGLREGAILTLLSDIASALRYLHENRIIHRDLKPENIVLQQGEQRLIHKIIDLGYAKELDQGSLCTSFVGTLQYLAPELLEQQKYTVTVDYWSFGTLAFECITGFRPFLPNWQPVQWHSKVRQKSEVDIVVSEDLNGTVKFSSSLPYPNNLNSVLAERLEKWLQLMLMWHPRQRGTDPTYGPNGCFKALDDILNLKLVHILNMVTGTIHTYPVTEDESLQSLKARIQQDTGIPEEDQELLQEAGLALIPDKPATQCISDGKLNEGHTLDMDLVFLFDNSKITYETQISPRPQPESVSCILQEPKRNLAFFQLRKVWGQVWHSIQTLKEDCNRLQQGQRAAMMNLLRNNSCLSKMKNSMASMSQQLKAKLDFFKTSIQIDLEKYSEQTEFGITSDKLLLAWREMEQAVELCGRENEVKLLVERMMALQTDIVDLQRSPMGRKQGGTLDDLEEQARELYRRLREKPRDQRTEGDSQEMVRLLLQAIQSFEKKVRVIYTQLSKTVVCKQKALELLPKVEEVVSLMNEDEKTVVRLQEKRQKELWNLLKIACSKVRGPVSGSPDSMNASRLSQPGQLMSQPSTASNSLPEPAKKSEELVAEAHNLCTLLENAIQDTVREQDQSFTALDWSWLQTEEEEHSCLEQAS

[3] = target: Interferon-induced, double-stranded RNA-activated protein kinase (Homo sapiens) (UniProt P19525); assay: Inhibition of human recombinant PKR at 500 nM in presence of ATP by radiometric assay relative to control
Interferon-induced, double-stranded RNA-activated protein kinase (Homo sapiens), sequence (P19525 whole entry): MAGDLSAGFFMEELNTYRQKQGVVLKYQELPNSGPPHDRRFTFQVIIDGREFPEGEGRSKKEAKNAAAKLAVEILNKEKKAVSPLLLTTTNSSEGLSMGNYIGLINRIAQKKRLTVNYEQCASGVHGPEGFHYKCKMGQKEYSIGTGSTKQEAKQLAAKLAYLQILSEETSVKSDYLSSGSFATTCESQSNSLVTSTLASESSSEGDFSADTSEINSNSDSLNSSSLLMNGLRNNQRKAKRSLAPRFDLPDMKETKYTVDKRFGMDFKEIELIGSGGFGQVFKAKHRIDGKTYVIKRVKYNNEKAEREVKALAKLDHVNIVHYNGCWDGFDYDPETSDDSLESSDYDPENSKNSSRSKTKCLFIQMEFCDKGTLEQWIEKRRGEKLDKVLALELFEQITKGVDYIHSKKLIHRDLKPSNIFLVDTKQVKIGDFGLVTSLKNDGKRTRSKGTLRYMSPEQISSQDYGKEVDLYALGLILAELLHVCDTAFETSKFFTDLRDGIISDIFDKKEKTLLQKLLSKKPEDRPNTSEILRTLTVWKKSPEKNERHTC

[4] = target: Serine/threonine-protein kinase pim-2 (Homo sapiens) (UniProt Q9P1W9); assay: Inhibition of human recombinant PIM2 at 500 nM in presence of ATP by radiometric assay relative to control
Serine/threonine-protein kinase pim-2 (Homo sapiens), sequence (Q9P1W9 whole entry, looked up): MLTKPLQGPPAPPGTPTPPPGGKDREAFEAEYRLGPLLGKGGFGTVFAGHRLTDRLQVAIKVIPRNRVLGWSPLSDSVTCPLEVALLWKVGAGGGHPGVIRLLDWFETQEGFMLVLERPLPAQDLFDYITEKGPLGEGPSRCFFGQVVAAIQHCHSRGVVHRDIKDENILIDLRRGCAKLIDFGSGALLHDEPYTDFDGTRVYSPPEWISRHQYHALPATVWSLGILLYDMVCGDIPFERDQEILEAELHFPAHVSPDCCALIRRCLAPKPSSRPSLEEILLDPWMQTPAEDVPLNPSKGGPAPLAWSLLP

[5] = target: TGF-beta receptor type-2 (Homo sapiens) (UniProt P37173); assay: Inhibition of human recombinant TGFbR2 at 500 nM in presence of ATP by radiometric assay relative to control
TGF-beta receptor type-2 (Homo sapiens), sequence (P37173 whole entry): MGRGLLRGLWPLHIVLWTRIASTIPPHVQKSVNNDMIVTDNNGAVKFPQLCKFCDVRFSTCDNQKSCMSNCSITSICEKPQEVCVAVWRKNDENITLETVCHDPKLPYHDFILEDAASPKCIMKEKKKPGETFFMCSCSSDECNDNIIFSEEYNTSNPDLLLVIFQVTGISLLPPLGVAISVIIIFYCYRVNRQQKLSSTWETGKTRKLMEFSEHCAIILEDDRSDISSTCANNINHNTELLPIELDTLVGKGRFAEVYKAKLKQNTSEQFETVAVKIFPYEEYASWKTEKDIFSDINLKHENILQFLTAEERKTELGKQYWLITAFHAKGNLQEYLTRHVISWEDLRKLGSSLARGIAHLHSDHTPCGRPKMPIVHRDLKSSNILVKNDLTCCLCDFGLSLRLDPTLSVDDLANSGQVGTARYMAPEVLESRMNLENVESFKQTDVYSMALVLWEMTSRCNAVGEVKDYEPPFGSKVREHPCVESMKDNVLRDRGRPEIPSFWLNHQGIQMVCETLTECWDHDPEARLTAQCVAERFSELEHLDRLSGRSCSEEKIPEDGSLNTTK

[6] = target: T2, Serine/threonine-protein kinase TBK1 (Homo sapiens) (UniProt Q9UHD2); assay: Inhibition of human recombinant TBK1 at 40 nM related to control ULK1
T2 sequence (whole entry): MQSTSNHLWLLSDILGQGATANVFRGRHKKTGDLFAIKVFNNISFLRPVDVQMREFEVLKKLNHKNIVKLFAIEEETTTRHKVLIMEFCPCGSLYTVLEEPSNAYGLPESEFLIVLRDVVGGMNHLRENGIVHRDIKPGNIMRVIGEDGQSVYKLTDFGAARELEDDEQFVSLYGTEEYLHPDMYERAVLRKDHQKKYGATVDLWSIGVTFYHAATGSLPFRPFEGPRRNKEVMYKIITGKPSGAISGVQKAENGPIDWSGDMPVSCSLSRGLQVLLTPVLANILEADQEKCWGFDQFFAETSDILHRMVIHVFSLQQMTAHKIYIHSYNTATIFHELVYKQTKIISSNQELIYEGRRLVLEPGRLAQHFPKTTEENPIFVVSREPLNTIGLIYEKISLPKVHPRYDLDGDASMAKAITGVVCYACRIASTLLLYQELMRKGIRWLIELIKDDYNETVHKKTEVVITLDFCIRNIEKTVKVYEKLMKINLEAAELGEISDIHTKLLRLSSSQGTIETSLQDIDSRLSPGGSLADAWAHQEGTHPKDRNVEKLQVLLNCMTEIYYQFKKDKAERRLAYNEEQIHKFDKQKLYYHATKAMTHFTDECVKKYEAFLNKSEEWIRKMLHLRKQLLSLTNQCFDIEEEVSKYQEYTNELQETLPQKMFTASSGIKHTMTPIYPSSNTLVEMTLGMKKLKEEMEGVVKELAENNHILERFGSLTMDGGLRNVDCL

[7] = target: T3, Serine/threonine-protein kinase BRSK2 (Homo sapiens) (UniProt Q8IWQ3); assay: Inhibition of human recombinant BRSK2 at 40 nM in presence of ATP by radiometric assay relative to control
T3 sequence (whole entry): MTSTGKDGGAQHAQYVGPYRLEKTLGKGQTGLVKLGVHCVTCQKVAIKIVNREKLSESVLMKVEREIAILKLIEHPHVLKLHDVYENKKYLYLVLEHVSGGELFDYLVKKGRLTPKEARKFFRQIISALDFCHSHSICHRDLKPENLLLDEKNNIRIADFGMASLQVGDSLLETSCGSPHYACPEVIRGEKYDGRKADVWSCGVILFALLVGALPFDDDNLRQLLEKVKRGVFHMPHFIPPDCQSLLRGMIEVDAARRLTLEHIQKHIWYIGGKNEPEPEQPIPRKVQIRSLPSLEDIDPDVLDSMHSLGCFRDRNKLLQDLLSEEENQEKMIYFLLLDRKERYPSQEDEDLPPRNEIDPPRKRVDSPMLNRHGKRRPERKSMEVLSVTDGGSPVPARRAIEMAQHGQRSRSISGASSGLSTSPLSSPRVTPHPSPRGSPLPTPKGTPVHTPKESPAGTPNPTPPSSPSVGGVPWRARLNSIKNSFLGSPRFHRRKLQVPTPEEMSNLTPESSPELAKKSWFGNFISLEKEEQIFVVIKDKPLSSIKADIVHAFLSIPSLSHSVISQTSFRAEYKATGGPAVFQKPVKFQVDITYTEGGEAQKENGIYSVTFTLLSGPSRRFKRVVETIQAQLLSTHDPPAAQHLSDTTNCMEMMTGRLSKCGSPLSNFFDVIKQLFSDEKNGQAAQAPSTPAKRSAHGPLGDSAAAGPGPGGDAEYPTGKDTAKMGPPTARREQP
How it was run: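 Recombinant human kinase panel (327 kinases) run as radiometric activity assays, each kinase in duplicate at one compound concentration. Activity remaining expressed relative to vehicle control; percent inhibition taken as 100% minus % activity remaining.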

[8] = target: Serine/threonine-protein kinase 35 (Homo sapiens) (UniProt Q8TDR2); assay: Inhibition of human recombinant CLIK1 at 15 nM in presence of ATP by radiometric assay relative to control
Serine/threonine-protein kinase 35 (Homo sapiens), sequence (Q8TDR2 whole entry): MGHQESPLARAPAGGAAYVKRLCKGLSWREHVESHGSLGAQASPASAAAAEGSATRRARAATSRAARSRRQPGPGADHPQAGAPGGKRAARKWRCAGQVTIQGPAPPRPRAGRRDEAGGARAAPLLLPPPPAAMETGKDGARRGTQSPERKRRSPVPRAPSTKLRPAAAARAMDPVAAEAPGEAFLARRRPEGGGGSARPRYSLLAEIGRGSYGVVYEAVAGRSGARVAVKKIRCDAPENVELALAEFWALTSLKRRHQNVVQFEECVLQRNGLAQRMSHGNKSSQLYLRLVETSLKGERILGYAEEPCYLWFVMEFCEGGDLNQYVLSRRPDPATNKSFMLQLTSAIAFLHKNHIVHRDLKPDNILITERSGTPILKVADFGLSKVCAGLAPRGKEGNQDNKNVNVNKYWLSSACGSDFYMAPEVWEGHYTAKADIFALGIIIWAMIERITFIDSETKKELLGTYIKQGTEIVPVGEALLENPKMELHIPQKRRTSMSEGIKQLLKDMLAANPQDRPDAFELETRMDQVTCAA

[9] = target: Proto-oncogene tyrosine-protein kinase Src (Homo sapiens) (UniProt P12931); assay: Inhibition of human recombinant SRC at 15 nM in presence of ATP by radiometric assay relative to control
Proto-oncogene tyrosine-protein kinase Src (Homo sapiens), sequence (P12931 2-536 limits assumed): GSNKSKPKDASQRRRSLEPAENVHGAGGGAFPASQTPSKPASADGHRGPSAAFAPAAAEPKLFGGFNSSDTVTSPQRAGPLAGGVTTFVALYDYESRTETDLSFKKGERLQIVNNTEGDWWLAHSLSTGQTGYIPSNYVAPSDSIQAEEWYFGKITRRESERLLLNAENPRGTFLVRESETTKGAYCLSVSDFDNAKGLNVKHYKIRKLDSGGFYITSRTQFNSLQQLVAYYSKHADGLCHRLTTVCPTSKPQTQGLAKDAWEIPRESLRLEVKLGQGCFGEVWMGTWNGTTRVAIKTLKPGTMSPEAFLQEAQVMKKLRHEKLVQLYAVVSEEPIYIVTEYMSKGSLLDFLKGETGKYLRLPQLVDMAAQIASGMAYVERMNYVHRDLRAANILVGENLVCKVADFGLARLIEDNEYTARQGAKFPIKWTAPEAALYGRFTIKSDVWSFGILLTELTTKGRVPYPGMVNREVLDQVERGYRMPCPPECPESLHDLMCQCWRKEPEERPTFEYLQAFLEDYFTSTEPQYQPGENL

[10] = target: Cyclin-dependent kinase-like 3 (Homo sapiens) (UniProt Q8IVW4); assay: Inhibition of human recombinant CDKL3 at 15 nM related to control ULK1
Cyclin-dependent kinase-like 3 (Homo sapiens), sequence (Q8IVW4 whole entry, looked up): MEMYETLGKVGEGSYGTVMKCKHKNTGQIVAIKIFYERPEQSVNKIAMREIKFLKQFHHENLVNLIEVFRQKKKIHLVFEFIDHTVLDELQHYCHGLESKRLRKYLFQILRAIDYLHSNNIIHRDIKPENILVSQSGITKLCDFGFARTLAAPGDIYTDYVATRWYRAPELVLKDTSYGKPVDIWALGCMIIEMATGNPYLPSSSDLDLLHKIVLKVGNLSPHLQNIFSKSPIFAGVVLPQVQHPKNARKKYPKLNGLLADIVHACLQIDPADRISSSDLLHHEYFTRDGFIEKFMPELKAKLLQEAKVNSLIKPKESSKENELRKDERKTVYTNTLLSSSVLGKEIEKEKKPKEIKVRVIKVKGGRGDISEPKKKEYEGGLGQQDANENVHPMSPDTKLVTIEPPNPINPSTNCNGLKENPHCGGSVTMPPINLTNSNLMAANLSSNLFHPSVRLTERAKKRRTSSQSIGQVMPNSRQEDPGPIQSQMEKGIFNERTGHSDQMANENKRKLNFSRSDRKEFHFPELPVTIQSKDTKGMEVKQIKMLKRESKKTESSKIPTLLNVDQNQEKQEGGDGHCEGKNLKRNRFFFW

SRSF protein kinase 1 (Homo sapiens), sequence (Q96SB4 whole entry): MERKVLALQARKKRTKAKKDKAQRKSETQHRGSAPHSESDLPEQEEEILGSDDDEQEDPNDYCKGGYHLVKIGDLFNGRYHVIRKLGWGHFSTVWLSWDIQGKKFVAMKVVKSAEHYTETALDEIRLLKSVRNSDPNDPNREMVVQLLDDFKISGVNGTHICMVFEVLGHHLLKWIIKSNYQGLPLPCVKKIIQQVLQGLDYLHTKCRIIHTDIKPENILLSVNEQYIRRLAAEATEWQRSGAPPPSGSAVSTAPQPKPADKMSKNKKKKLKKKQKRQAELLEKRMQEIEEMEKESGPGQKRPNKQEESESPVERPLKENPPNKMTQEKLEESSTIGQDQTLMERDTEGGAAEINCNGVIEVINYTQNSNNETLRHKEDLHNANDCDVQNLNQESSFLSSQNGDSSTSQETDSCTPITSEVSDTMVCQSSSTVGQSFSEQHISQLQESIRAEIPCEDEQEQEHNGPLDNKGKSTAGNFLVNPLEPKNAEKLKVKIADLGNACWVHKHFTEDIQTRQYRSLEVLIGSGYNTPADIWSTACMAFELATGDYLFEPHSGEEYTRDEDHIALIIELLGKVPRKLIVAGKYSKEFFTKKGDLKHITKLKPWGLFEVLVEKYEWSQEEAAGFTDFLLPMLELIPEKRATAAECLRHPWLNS

fold change (FC) [1]: 0.14 | fold change (FC) [2]: 0.03 | inhibition [3]: 4% | inhibition [4]: 2% | inhibition [5]: 2%
SMILES: CNC(=O)c1ccccc1Oc1nc(Nc2cc(OC)c(OC)c(OC)c2)ncc1Br

fold change (FC) [6]: 0.36 | inhibition [7]: 0%
SMILES: O=C(N[C@@H](C1CC1)C(F)(F)F)c1cc(-c2cnn3cc(-c4ccc(F)cc4)cnc23)cs1

inhibition [8]: 9% | inhibition [9]: 15% | fold change (FC) [10]: 0.39
SMILES: CC(C)[C@H](NC(=O)c1cc(-c2cnn3cc(-c4ccc(OCCN5CCCCC5)cc4)cnc23)cs1)C(F)(F)F
